Screening data from PubChem.
TRPC6 inh – mouse TRPC6 channel inhibitors, primary screen, cell-based, HEK293, membrane potential dye | 310,000 compounds, 1.1% hits | AID 2553, 2010 | Short transient receptor potential channel 6 (Mus musculus), Q61143 | B-score at 10 µM | ACh-evoked depolarization; hits give low values;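 active = B-score under library mean minus 3 SD, initial fluorescence not abnormally high, positive integrated signal ratio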;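 note: B-score derived from integrated fluorescence ratio over the kinetic read; more negative B-score means stronger inhibition of depolarization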
TRPC6 act – mouse TRPC6 channel activators, primary screen, cell-based, HEK293, membrane potential dye. B-score at 10 µM. AID 2550, 2010. HEK293-TRPC6 membrane potential dye fluorescence; hits give high values. 310,000 compounds, 0.13% hits;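 active = B-score of the integrated fluorescence ratio above library mean plus 3 SD, and starting fluorescence ratio within library mean plus 5 SD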;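 note: higher score means more depolarization so channel activation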
TRPC4 inh – inhibitors of mouse TRPC4 channel, primary screen, Fluo4 calcium, HEK293 TRPC4beta/mu-opioid cells. AID 2247, 2010. Short transient receptor potential channel 4 (Mus musculus), Q9QUQ5. 300,000 compounds, 0.39% hits. DAMGO-evoked Fluo4 calcium flux; hits give low values. B-score at 10 µM;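 active = B-score over 3 SD under the library average, no early fluorescence shift, positive overall ratio signal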
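material = TRPC4beta/mu-opioid receptor HEK293 cell line | probe or stimulus = sequential submaximal and maximal DAMGO stimulation | compound dosing = one concentration per compound | measured by = Fluo4 Ca2+ flux fluorescence | evaluation = integrated fluorescence ratio relative to baseline, converted to per-well B score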
TRPC4 act – activators of mouse TRPC4 channel, primary screen, Fluo4 calcium, HEK293 TRPC4beta/mu-opioid cells | Fluo4 calcium fluorescence; hits give high values | B-score at 10 µM | 310,000 compounds, 0.49% hits | AID 2237, 2010;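 active = B-score above 5 SD of library B-scores, and initial fluorescence ratio not above library mean plus 5 SD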;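 note: positive B-score marks a calcium rise read as TRPC4 activation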
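Test system: HEK293 cells stably co-expressing mouse TRPC4beta and mu-opioid receptor | Schedule: Fluo4 dye loading 45 min at room temperature, 110 s recording | Measured by: Kinetic Fluo4 calcium fluorescence, 5 s baseline at 1 Hz | Evaluation: B score of integrated ratio | Controls: Buffer (low) and maximal DAMGO (high)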
TRPC4 potent – positive allosteric modulators of TRPC4, primary screen, cell-based, mouse TRPC4beta, HEK293 mu-opioid, Fluo-4 calcium; AID 2227, 2009; 310,000 compounds, 0.42% hits; B-score at 10 µM; DAMGO EC20, Fluo-4 Ca2+ flux; hits give high values;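 active = B-score of calcium response area above 5 SD of library B-scores, with initial fluorescence ratio within 5 SD of library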;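 note: B-score of integrated fluorescence ratio over time as area under calcium response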
HEK293 TRPC6 ctr – parental HEK293 membrane potential modulation, confirmation, counter-screen for TRPC6 modulator project, cell-based. AID 488924, 2010. membrane potential signal change, % at 10 µM. 2,400 compounds, 51% hits. membrane potential dye fluorescence. shares compounds with TRPC6 inh;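 active = membrane potential signal moves up or down beyond 5 SD from buffer-only wells, on both duplicate plates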
HEK293 MPD ctr 2 – parental HEK293 nonspecific activity of TRPC6 modulators, second screen; 2,400 compounds, 14% hits; AID 488926; membrane potential dye fluorescence; after compound, maximal acetylcholine stimulation; shares compounds with TRPC6 inh; inhibition, % at 10 µM;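 active = membrane potential signal drops by more than 5 SD from the mean control signal, in both duplicate plates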;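 note: plate controls were acetylcholine ECmax control wells for no effect and buffer only wells for full effect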
TRPC4 ctr mod – TRPC4 modulation by TRPC6 hit compounds, confirmation, selectivity assay for TRPC6 modulator project, cell-based, HEK293 TRPC4/mu-opioid, membrane potential dye, mouse | shares compounds with TRPC6 inh | membrane potential fluorescence | percent change from control (negative = decrease, positive = increase), % at 10 µM | 2,400 compounds, 69% hits | AID 488927, 2010;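 active = membrane potential signal moved up or down beyond 5 SD of buffer control wells, in both duplicate plates, actives on both sides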;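 note: plate controls were assay buffer wells for no effect and DAMGO maximal-effect wells for full effect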
TRPC4/MOR inh 2 – second check of whether TRPC6 modulators also affect mouse TRPC4; shares compounds with TRPC6 inh; HEK293 TRPC4/mu-opioid, membrane potential dye fluorescence; stimulated with maximal-effect DAMGO; inhibition, % at 10 µM; 2,400 compounds, 55% hits; AID 488928;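 active = drop in membrane potential signal beyond 5 SD of the control wells in both duplicate plates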;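 note: TRPC4 counter screen for TRPC6 hits run under conditions tuned for TRPC6 not TRPC4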
TRPC6 inh conf – mouse TRPC6 channel inhibitors, confirmation, HEK293 cells, membrane potential dye, duplicate; shares compounds with TRPC6 inh; ACh-evoked depolarization; inhibition, % at 10 µM; 3,300 compounds, 43% hits; AID 488960, 2010;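 active = fluorescence ratio falls more than 5 SD below the full-stimulation control mean, in both duplicate runs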;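 note: integrated fluorescence ratio of peak minus minimum over baseline after agonist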
TRPC6 act confirm – mouse TRPC6 channel activators, confirmation, HEK293 cells, membrane potential dye, duplicate | shares compounds with TRPC6 inh | 2,800 compounds, 11% hits | activation, % at 10 µM | HEK293-TRPC6 membrane potential dye fluorescence, FDSS;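 active = ratio signal rise beyond 5 SD above unstimulated control wells' mean, seen in both duplicate runs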;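 note: plate controls were buffer EC0 wells for no effect and acetylcholine ECmax response for full effect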
The depositor's hits bear a star; i = inactive; . = not tested or not shown. This is a sample that favours compounds with a hit; in the whole collection about 2.3% have one here.

SMILES | TRPC6 inh | TRPC6 act | TRPC4 inh | TRPC4 act | TRPC4 potent | HEK293 TRPC6 ctr | HEK293 MPD ctr 2 | TRPC4 ctr mod | TRPC4/MOR inh 2 | TRPC6 inh conf | TRPC6 act confirm
Cc1[nH]n(-c2ccccc2)c(=O)c1N=Nc1c(O)cc(S(=O)(=O)N(C)C)c2ccccc12 | -8.9* | i | i | i | i | -135%* | 80%* | -34%* | 86%* | 81%* | i
CCN1C(=O)[C@@H]2[C@H](C1=O)[C@@H]1C(=O)Nc3ccccc3C(=O)N1[C@@H]2c1cccc(Cl)c1 | i | i | i | i | i | . | . | . | . | . | .
CC(=O)NC(Cc1cccc(C)c1)C(=O)NC1CCN(C(=O)c2ccc([N+](=O)[O-])cc2)CC1 (stereo not given) | i | i | i | i | i | . | . | . | . | . | .
CC(=O)c1ccc(NC(=O)CNCC(c2ccccc2)N(C)C)cc1 (stereo not given) | i | i | i | i | i | . | . | . | . | . | .
O=C(NCc1cccnc1)C(=O)Nc1cc2c3c(c1)CC(=O)N3CCC2 | i | i | i | i | i | . | . | . | . | . | .
COc1cc2nc(Nc3cccc(F)c3)nc(N)c2cc1OC | -6.5* | i | i | i | i | i | i | i | 47%* | 52%* | i
COC(=O)c1c(NC(C)=O)sc2c1CCN(Cc1ccccc1)C2 | -5.5* | i | i | i | i | -196%* | i | -34%* | 37%* | i | i
